From ChEMBL document CHEMBL1139214, “Lyngbyastatin 4, a dolastatin 13 analogue with elastase and chymotrypsin inhibitory activity from the marine cyanobacterium Lyngbya confervoides” (J Nat Prod, 2007)
Activity calls are given as the source filed them. The rule behind the calls is not given here.

Assays:
[1] = Selectivity for bovine alpha chymotrypsin over human plasmin
Sus scrofa [2] = species: Sus scrofa; assay: Inhibition of porcine pancreatic trypsin upto 30 uM
How it was run: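 Porcine pancreatic trypsin (1 mg/mL enzyme solution) in 50 mM Tris-HCl, 100 mM NaCl, 1 mM CaCl2, pH 7.8. Test solution added, then 2 mM Nα-benzoyl-DL-arginine 4-nitroanilide hydrochloride substrate solution. Absorbance increase at 405 nm followed for 30 min. Dose–response analysis.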

Sus scrofa [3] = species: Sus scrofa; assay: Selectivity for porcine elastase over porcine trypsin
Bos taurus = species: Bos taurus; assay: Selectivity for bovine alpha chymotrypsin over bovine thrombin
[4] = Selectivity for porcine elastase over bovine thrombin
[5] = target: Plasminogen (Homo sapiens) (UniProt P00747); assay: Inhibition of human plasma plasmin upto 30 uM; type: cell-free
Sequence of Plasminogen (Homo sapiens) (P00747 97-580 limits assumed): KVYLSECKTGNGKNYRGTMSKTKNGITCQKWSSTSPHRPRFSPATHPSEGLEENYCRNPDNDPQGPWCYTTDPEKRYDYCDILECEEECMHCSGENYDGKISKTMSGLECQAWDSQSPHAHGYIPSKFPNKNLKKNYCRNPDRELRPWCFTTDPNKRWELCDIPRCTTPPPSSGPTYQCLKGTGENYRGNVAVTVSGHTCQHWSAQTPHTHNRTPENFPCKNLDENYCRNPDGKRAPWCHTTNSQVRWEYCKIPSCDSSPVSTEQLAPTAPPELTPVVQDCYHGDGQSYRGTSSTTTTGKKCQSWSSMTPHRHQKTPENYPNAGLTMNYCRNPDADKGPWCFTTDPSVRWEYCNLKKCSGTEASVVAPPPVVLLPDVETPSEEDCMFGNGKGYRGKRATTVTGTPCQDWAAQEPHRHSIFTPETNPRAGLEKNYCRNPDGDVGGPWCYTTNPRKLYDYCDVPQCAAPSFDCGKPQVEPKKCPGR
Sequence of Plasminogen (Homo sapiens) (P00747 581-810 limits assumed): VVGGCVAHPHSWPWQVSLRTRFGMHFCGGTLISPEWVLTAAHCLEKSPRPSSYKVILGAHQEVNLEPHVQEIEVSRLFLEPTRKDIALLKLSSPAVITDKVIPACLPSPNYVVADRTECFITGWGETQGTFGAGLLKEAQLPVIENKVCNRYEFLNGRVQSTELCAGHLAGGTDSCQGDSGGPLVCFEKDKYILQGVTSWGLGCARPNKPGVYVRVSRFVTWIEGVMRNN

[6] = Selectivity for porcine elastase over human plasmin
Prothrombin (Bos taurus) = Prothrombin (Bos taurus) (UniProt P00735); assay: Inhibition of bovine plasma thrombin upto 30 uM; type: cell-free
[7] = Selectivity for bovine alpha chymotrypsin over porcine trypsin
[8] = Inhibition of porcine pancreatic elastase; set-up: species or system Sus scrofa
How it was run: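 Porcine pancreatic elastase (75 µg/mL enzyme solution) preincubated with compound in Tris-HCl, pH 8.0, at 30 °C for 20 min. Then 2 mM N-succinyl-Ala-Ala-Ala-p-nitroanilide substrate solution added. Absorbance increase at 405 nm read over 3–30 min. Dose–response analysis, IC50 determined.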

[9] = Inhibition of bovine pancreatic alpha chymotrypsin; set-up: species or system Bos taurus
How it was run: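 Bovine pancreatic α-chymotrypsin (1 mg/mL enzyme solution) in 50 mM Tris-HCl, 100 mM NaCl, 1 mM CaCl2, pH 7.8. Test solution added, then 2 mM N-succinyl-Gly-Gly-Phe-p-nitroanilide substrate solution. Absorbance increase at 405 nm followed for 30 min. Dose–response analysis, IC50 determined.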

In the case of `C/C=C1\NC(=O)[C@@H](NC(=O)[C@H](CCc2ccc(O)cc2)NC(=O)[C@H](C)NC(=O)[C@H](O)COS(=O)(=O)O)[C@@H](C)OC(=O)[C@H](C(C)C)NC(=O)[C@H](Cc2ccc(O)cc2)N(C)C(=O)[C@H](Cc2ccccc2)N2C(=O)[C@H](CC[C@H]2O)NC1=O` [LYNGBYASTATIN 4], the Selectivity ratio [1] is reported as over 100, the Activity (Sus scrofa [2]) is reported as “inactive” and the Selectivity ratio (Sus scrofa [3]) is reported as over 1000. The Selectivity ratio (Bos taurus) was over 100, the Selectivity ratio [4] was over 1000 and the Activity [5] was “inactive”. The Selectivity ratio [6] was over 1000, the Activity (Prothrombin (Bos taurus)) was “inactive” and the Selectivity ratio [7] was over 100. For the same compound, the IC50 [8] was 30 nM and the IC50 [9] was 300 nM.
